The text below walks through data of ChEMBL document CHEMBL1128718, “2-Substituted penems with amino acid-related side chains: synthesis and antibacterial activity of a new series of beta-lactam antibiotics” (1995).

What all share (format): functional
In assay [1] the test system is Escherichia coli. Kind of assay: In Vitro antibacterial activity against (Ec) Escherichia coli ATCC 25922. In short, it runs like this:
(§1)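 Panel of standard ATCC strains plus modified strains: methicillin-resistant, hyperpermeable, β-lactamase-producing (TEM1, TEM2, SHV) and β-lactamase-lacking. MIC determined in Mueller Hinton 2 medium, inoculum 10⁴ cells/mL, incubated 24 h at 37 °C.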

The test system of assay [2] is Staphylococcus aureus. Kind of assay: In vitro antibacterial activity against Sa MR(II) homogeneous methicillin resistant Staphylococcus aureus. An outline of the steps:
(§2)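 MIC was determined in Mueller Hinton 2 medium with an inoculum of 10⁴ cells/mL and incubation for 24 h at 37 °C. Strains: Sa(I) is S. aureus ATCC 29213; Sa MR(I) is a heterogeneous methicillin-resistant S. aureus; Sa MR(II) is a homogeneous methicillin-resistant S. aureus.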

In assay [3] the test system is Escherichia coli. Kind of assay: In Vitro antibacterial activity against (Ec TEM2) Escherichia coli […] strain. In short, it runs like this: as §1
Assay [4] concerns Pseudomonas aeruginosa. As to the kind of experiment: In Vitro antibacterial activity against (Pa) Pseudomonas aeruginosa ATCC 27853. An outline of the steps: as §1
For assay [5], the system named is Escherichia coli. Kind of assay: In Vitro antibacterial activity against (Ec TEM1) Escherichia coli […] strain. An outline of the steps: as §1
For assay [6], the system named is Staphylococcus aureus. Kind of assay: In vitro antibacterial activity against Sa(II) Staphylococcus aureus ATCC 25923. An outline of the steps: as §1
Assay [7] concerns Escherichia coli. As to the kind of experiment: In Vitro antibacterial activity against (Ec DC2) hyperpermeable Escherichia coli strain. An outline of the steps: as §1
The test system of assay [8] is Staphylococcus aureus. Kind of assay: In vitro antibacterial activity against Sa MR(I) heterogeneous methicillin resistant Staphylococcus aureus. In short, it runs like this: as §2
Assay [9] concerns Escherichia coli. As to the kind of experiment: In Vitro antibacterial activity against (Ec L) Escherichia coli […] strain. In short, it runs like this:
as §1

Assay [10] has as its system Escherichia coli. Kind of assay: In Vitro antibacterial activity against (Ec SHV) Escherichia coli […] strain. In short, it runs like this: as §1
Another assay relates to Enterococcus faecalis. Kind of assay: In Vitro antibacterial activity against (Ef) Enterococcus faecalis ATCC 29212. An outline of the steps:
as §1

In assay [11] the test system is Pseudomonas aeruginosa. As to the kind of experiment: In Vitro antibacterial activity against (Pa G242) hyperpermeable Pseudomonas aeruginosa strain. In short, it runs like this: as §1
Assay [12] concerns Staphylococcus aureus. Kind of assay: In vitro antibacterial activity against Sa(I) Staphylococcus aureus ATCC 29213. In short, it runs like this: as §2
In assay [13] the test system is Pseudomonas aeruginosa. Kind of assay: In Vitro antibacterial activity against (Pa) hyperpermeable Pseudomonas aeruginosa […] strain. In short, it runs like this:
as §1

Converted amounts (≈) assume the structure as drawn.

The MIC is the lowest concentration found to suppress growth. Low readings indicate inhibition by little substance, high ones a need for much substance.

For the compound `C[C@@H](O)[C@H]1C(=O)N2C(C(=O)O)=C(CN3CCCC(C(N)=O)C3)S[C@H]12` (stereo not given in full), the MIC was 4 µg/mL (≈ 11.3 µM) in the assay on Escherichia coli [1]; 2 µg/mL (≈ 5.63 µM) against Staphylococcus aureus [2]; 4 µg/mL (≈ 11.3 µM) with Escherichia coli [3]; more than 64 µg/mL in the assay with Pseudomonas aeruginosa [4]; 4 µg/mL (≈ 11.3 µM) in the assay on Escherichia coli [5]; 0.06 µg/mL (≈ 0.169 µM) in the assay with Staphylococcus aureus [6]. The minimal inhibitory concentration (MIC) stood at 4 µg/mL (≈ 11.3 µM) against Escherichia coli [7]; 0.12 µg/mL (≈ 0.338 µM) in the assay on Staphylococcus aureus [8]; 8 µg/mL (≈ 22.5 µM) with Escherichia coli [9]; 4 µg/mL (≈ 11.3 µM) with Escherichia coli [10]; 32 µg/mL (≈ 90 µM) against Enterococcus faecalis; 4 µg/mL (≈ 11.3 µM) in the assay on Pseudomonas aeruginosa [11]. In addition, the MIC against Staphylococcus aureus [12] came to 0.06 µg/mL (≈ 0.169 µM); with Pseudomonas aeruginosa [13], 1 µg/mL (≈ 2.81 µM).

Regarding `C[C@H](C(N)=O)N(C)CC1=C(C(=O)O)N2C(=O)[C@H]([C@@H](C)O)[C@H]2S1`, the MIC in the assay with Escherichia coli [1] is 0.12 µg/mL (≈ 0.364 µM); against Staphylococcus aureus [2], 2 µg/mL (≈ 6.07 µM); against Escherichia coli [3], 0.25 µg/mL (≈ 0.759 µM); against Pseudomonas aeruginosa [4] it was more than 64 µg/mL; against Escherichia coli [5] it was 0.25 µg/mL (≈ 0.759 µM); against Staphylococcus aureus [6], 0.06 µg/mL (≈ 0.182 µM). Besides, the minimal inhibitory concentration (MIC) with Escherichia coli [7] was determined as 2 µg/mL (≈ 6.07 µM); against Staphylococcus aureus [8], 0.06 µg/mL (≈ 0.182 µM); in the assay on Escherichia coli [9] it was 0.12 µg/mL (≈ 0.364 µM); in the assay with Escherichia coli [10], 1 µg/mL (≈ 3.04 µM); with Enterococcus faecalis it was 2 µg/mL (≈ 6.07 µM); in the assay on Pseudomonas aeruginosa [11], 0.25 µg/mL (≈ 0.759 µM). In addition, the results for the MIC against Staphylococcus aureus [12] and in the assay on Pseudomonas aeruginosa [13] were 0.03 µg/mL (≈ 0.0911 µM) and 2 µg/mL (≈ 6.07 µM), respectively.

With `C[C@@H](O)[C@H]1C(=O)N2C(C(=O)O)=C(CN(CC(N)=O)CC(N)=O)S[C@H]12`, the minimum inhibitory concentration (MIC) in the assay on Escherichia coli [1] is 0.12 µg/mL (≈ 0.335 µM); in the assay on Staphylococcus aureus [2], 1 µg/mL (≈ 2.79 µM); against Escherichia coli [3], 0.25 µg/mL (≈ 0.698 µM); in the assay on Pseudomonas aeruginosa [4], more than 64 µg/mL; against Escherichia coli [5] it was 0.25 µg/mL (≈ 0.698 µM); in the assay on Staphylococcus aureus [6], 0.06 µg/mL (≈ 0.167 µM). Also, the minimal inhibitory concentration (MIC) with Escherichia coli [7] is 0.25 µg/mL (≈ 0.698 µM); in the assay on Staphylococcus aureus [8], 0.25 µg/mL (≈ 0.698 µM); with Escherichia coli [9], 0.25 µg/mL (≈ 0.698 µM); against Escherichia coli [10], 0.5 µg/mL (≈ 1.4 µM); against Enterococcus faecalis, more than 64 µg/mL; against Pseudomonas aeruginosa [11], 0.25 µg/mL (≈ 0.698 µM). The minimum inhibitory concentration (MIC) was determined as 0.12 µg/mL (≈ 0.335 µM) in the assay on Staphylococcus aureus [12] and 0.5 µg/mL (≈ 1.4 µM) against Pseudomonas aeruginosa [13].

As for `C[C@@H](O)[C@H]1C(=O)N2C(C(=O)O)=C(CN3CCC[C@H]3C(=O)O)S[C@H]12`, the minimal inhibitory concentration (MIC) with Escherichia coli [1] was 2 µg/mL (≈ 5.84 µM); in the assay on Staphylococcus aureus [2], 32 µg/mL (≈ 93.5 µM); with Escherichia coli [3], 32 µg/mL (≈ 93.5 µM); against Pseudomonas aeruginosa [4] it was more than 64 µg/mL; against Escherichia coli [5], 8 µg/mL (≈ 23.4 µM); against Staphylococcus aureus [6] it was 0.5 µg/mL (≈ 1.46 µM). In addition, the MIC is 16 µg/mL (≈ 46.7 µM) in the assay with Escherichia coli [7]; 1 µg/mL (≈ 2.92 µM) against Staphylococcus aureus [8]; 8 µg/mL (≈ 23.4 µM) against Escherichia coli [9]; 8 µg/mL (≈ 23.4 µM) against Escherichia coli [10]; more than 64 µg/mL against Enterococcus faecalis; 4 µg/mL (≈ 11.7 µM) with Pseudomonas aeruginosa [11]. Moreover, the minimal inhibitory concentration (MIC) in the assay on Staphylococcus aureus [12] turned out to be 0.03 µg/mL (≈ 0.0876 µM); against Pseudomonas aeruginosa [13], 32 µg/mL (≈ 93.5 µM).

For `CCN(CC(N)=O)CC1=C(C(=O)O)N2C(=O)[C@H]([C@@H](C)O)[C@H]2S1`, the minimal inhibitory concentration (MIC) against Escherichia coli [1] is 0.5 µg/mL (≈ 1.52 µM); in the assay with Staphylococcus aureus [2], 2 µg/mL (≈ 6.07 µM); against Escherichia coli [3] it was 1 µg/mL (≈ 3.04 µM); with Pseudomonas aeruginosa [4], more than 64 µg/mL; against Escherichia coli [5], 0.5 µg/mL (≈ 1.52 µM); with Staphylococcus aureus [6], 0.06 µg/mL (≈ 0.182 µM). Moreover, the minimum inhibitory concentration (MIC) against Escherichia coli [7] was found to be 1 µg/mL (≈ 3.04 µM); in the assay on Escherichia coli [9], 0.5 µg/mL (≈ 1.52 µM); with Escherichia coli [10] it was 1 µg/mL (≈ 3.04 µM); in the assay with Pseudomonas aeruginosa [11], 0.5 µg/mL (≈ 1.52 µM); in the assay on Staphylococcus aureus [12], 0.06 µg/mL (≈ 0.182 µM); against Pseudomonas aeruginosa [13], 2 µg/mL (≈ 6.07 µM).

Consider `CCCCOC(=O)CN(C)CC1=C(C(=O)O)N2C(=O)[C@H]([C@@H](C)O)[C@H]2S1`, for which the minimum inhibitory concentration (MIC) in the assay with Escherichia coli [1] was 32 µg/mL (≈ 85.9 µM); against Staphylococcus aureus [2], 16 µg/mL (≈ 43 µM); in the assay on Escherichia coli [3], more than 64 µg/mL; in the assay on Pseudomonas aeruginosa [4] it was more than 64 µg/mL; in the assay with Escherichia coli [5], more than 64 µg/mL; in the assay with Staphylococcus aureus [6] it was 0.25 µg/mL (≈ 0.671 µM). Also, the MIC in the assay on Escherichia coli [7] was 1 µg/mL (≈ 2.68 µM); in the assay on Staphylococcus aureus [8], 0.5 µg/mL (≈ 1.34 µM); in the assay with Escherichia coli [9], more than 64 µg/mL; against Escherichia coli [10], more than 64 µg/mL; in the assay with Enterococcus faecalis, 8 µg/mL (≈ 21.5 µM); against Pseudomonas aeruginosa [11] it was more than 64 µg/mL. Moreover, the MIC in the assay with Staphylococcus aureus [12] is 0.5 µg/mL (≈ 1.34 µM); with Pseudomonas aeruginosa [13], more than 64 µg/mL.

As to `C[C@@H](O)[C@H]1C(=O)N2C(C(=O)O)=C(CN(C)CC(=O)NCC(N)=O)S[C@H]12`, the MIC in the assay with Escherichia coli [1] is 0.25 µg/mL (≈ 0.671 µM); against Staphylococcus aureus [2], 4 µg/mL (≈ 10.7 µM); against Escherichia coli [3], 0.5 µg/mL (≈ 1.34 µM); in the assay on Pseudomonas aeruginosa [4] it was more than 64 µg/mL; in the assay with Escherichia coli [5] it was 0.5 µg/mL (≈ 1.34 µM); in the assay with Staphylococcus aureus [6], 0.12 µg/mL (≈ 0.322 µM). Besides, the MIC in the assay with Escherichia coli [7] was determined as 1 µg/mL (≈ 2.69 µM); with Staphylococcus aureus [8], 0.25 µg/mL (≈ 0.671 µM); against Escherichia coli [9], 0.5 µg/mL (≈ 1.34 µM); with Escherichia coli [10], 0.5 µg/mL (≈ 1.34 µM); in the assay with Enterococcus faecalis it was 8 µg/mL (≈ 21.5 µM); in the assay on Pseudomonas aeruginosa [11], 0.5 µg/mL (≈ 1.34 µM). In addition, the minimal inhibitory concentration (MIC) in the assay on Staphylococcus aureus [12] turned out to be 0.25 µg/mL (≈ 0.671 µM); in the assay on Pseudomonas aeruginosa [13] it was 1 µg/mL (≈ 2.69 µM).

On to `COC(=O)[C@@H]1CCCN1CC1=C(C(=O)O)N2C(=O)[C@H]([C@@H](C)O)[C@H]2S1`, for which the MIC in the assay on Escherichia coli [1] is 4 µg/mL (≈ 11.2 µM); against Staphylococcus aureus [2], 4 µg/mL (≈ 11.2 µM); in the assay with Escherichia coli [3] it was 8 µg/mL (≈ 22.4 µM); against Pseudomonas aeruginosa [4], more than 64 µg/mL; against Escherichia coli [5] it was 8 µg/mL (≈ 22.4 µM); against Staphylococcus aureus [6] it was 0.12 µg/mL (≈ 0.337 µM). For the same compound, the MIC with Escherichia coli [7] was found to be 2 µg/mL (≈ 5.61 µM); against Staphylococcus aureus [8] it was 0.25 µg/mL (≈ 0.701 µM); in the assay on Escherichia coli [9], 4 µg/mL (≈ 11.2 µM); in the assay on Escherichia coli [10], 8 µg/mL (≈ 22.4 µM); with Enterococcus faecalis, 8 µg/mL (≈ 22.4 µM); with Pseudomonas aeruginosa [11], 8 µg/mL (≈ 22.4 µM). In addition, the minimal inhibitory concentration (MIC) against Staphylococcus aureus [12] was 0.25 µg/mL (≈ 0.701 µM); against Pseudomonas aeruginosa [13], 4 µg/mL (≈ 11.2 µM).
